# Scp1 inh: Scp-1 phosphatase inhibitors, primary screen, biochemical, colorimetric, uHTS; inhibition, % at 20 µM; Recombinant Scp1, phosphopeptide, malachite green phosphate absorbance; Carboxy-terminal domain RNA polymerase II polypeptide A small phosphatase 1 (Homo …; 0.88% of 340,000 active;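 active means inhibition above about 50% at 20 µM, limit read from the data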;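 further: plate controls were DMSO wells with enzyme for no effect and wells lacking enzyme for full effect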
# Target sequence (Q9GZU7 76-261 limits assumed): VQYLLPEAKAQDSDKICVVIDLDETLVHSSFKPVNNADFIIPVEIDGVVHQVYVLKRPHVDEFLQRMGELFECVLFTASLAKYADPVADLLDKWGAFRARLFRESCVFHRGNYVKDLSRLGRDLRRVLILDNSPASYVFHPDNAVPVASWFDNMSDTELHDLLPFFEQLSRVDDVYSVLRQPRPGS
#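 Incubation: 45 min enzyme reaction at room temperature / System: truncated SCP-1 phosphatase (76-261aa) / Reagent: Phospho 17-mer peptide substrate / Buffer or medium: Acidic Tris acetate buffer with magnesium and detergent / Signal: absorbance at 630 nm / Doses: one concentration, 20 µM, with 1.0% DMSO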
# Pemphigus Ab inh: inhibitors of pemphigus antibody binding to DSG3, primary screen, biochemical, bead-based, flow cytometry, scFv-GFP; 0.48% of 310,000 active; DSG3-coupled beads, scFv-anti-DSG3-GFP binding; hits give low values; binding (percent of control), % at 10 µM;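 active means binding more than 3 SD below its plate's average and above zero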;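 further: hits lower antibody fragment binding to DSG3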
# STEP block: STEP phosphatase inhibitors, primary screen, biochemical, fluorescence intensity, uHTS; inhibition, % at 20 µM; recombinant STEP, OMFP fluorogenic substrate; Tyrosine-protein phosphatase non-receptor type 5 (Homo sapiens), P54829; 0.25% of 360,000 active;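 active means inhibition at 20 µM, scaled per plate between control wells, above about 37%, limit read from the data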;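 further: 0% = DMSO with enzyme and substrate and 100% = substrate only without enzyme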
#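 material = STEP tyrosine phosphatase | reagent = fluorogenic phosphatase substrate OMFP at 25 µM final | doses = single compound dose of 20 µM, 1% DMSO final | schedule = 20 min reaction, room temperature, in the dark | measured by = fluorescence, 480/540 nm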
# SUMO1-SIM PPI: modulators of SUMO1 protein-protein interactions, primary screen, biochemical, uHTS | Small ubiquitin-related modifier 1 (Homo sapiens), P63165 | SUMO1 binding to a labelled peptide, TR-FRET, 1 h | inhibition, % at 20 µM | 0.33% of 360,000 active; in the data active means inhibition above about 37%
# Target sequence (P63165 whole entry, looked up): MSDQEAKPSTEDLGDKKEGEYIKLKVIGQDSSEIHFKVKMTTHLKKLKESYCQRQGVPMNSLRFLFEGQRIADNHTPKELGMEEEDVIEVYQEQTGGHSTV
# LMPTP block: LMPTP phosphatase inhibitors, primary screen, biochemical, fluorescence intensity, uHTS | 0.22% of 360,000 active | recombinant LMPTP-A, OMFP fluorogenic substrate | inhibition, % at 20 µM | AID 651560, 2012;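 active means compounds that cut the enzyme signal by at least half of the control window in the single-dose screen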;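 further: plate controls were DMSO wells with enzyme plus substrate for no effect and substrate without enzyme for full effect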
#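 Assay system: LMPTP-A, protein tyrosine phosphatase of low molecular weight / Medium: pH 6.0 Bis-Tris buffer with DTT and Triton X-100 / Schedule: 50 min enzyme reaction at room temperature, protected from light / Measured by: endpoint fluorescence intensity from OMFP dephosphorylation / Read-out basis: % inhibition relative to no-enzyme and uninhibited control wells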
# Starred values were filed as active, the others as inactive; nt = no result shown; ! = not active in a repeat. The list is not random: actives were taken first. Their share in the collection is about 1.7%.
SMILES,Scp1 inh,Pemphigus Ab inh,STEP block,SUMO1-SIM PPI,LMPTP block
C/C(=N\NC(=O)c1ccccc1O)c1cccc(NC(=O)c2ccccc2)c1,-7,97,6,6,0
CC(C)(C)c1ccc2c(c1)OC(C(=O)N/N=C\c1ccncc1)CO2 (stereo not given),-1,112,0,-7,0
O=C(CCCc1nc(-c2ccccc2)no1)Nc1cccnc1,9,100,3,3,1
NC(=O)c1ccc(NCCc2cccs2)cc1,nt,nt,-1,39*,-1
Cn1c2ccccc2c2cc(/C=N/NC(=O)c3cc(O)ccc3O)ccc21,59*,nt,34,34,43
Cc1cc(=O)oc2cc(OCC(=O)NC3(C#N)CCCCC3)ccc12,nt,106,0,7,-1
O=C(CN1CCc2ccccc21)Nc1ccc2c(c1)OCO2,-2,72*,2,-19,1
Cc1ccc(N2C(=O)/C(=C/c3cccnc3)SC2=S)cc1,3,88*,0,-10,-2
COc1ccc(NC(=O)CN(C)S(=O)(=O)c2ccc3c(c2)n(C)c(=O)c(=O)n3C)cc1,-3,90,-2,-5,-1
O=C(/C=C/c1ccco1)NCc1ccco1,47,80*,10,3,0
O=C1ON=C(c2ccccc2)/C1=C\c1ccco1,-2,97,1,0,0
COc1cc(/C=C2/C(=O)NN(c3cccc(Cl)c3)C2=O)cc(OC)c1O,13,116,4,-25,1
COc1ccc2ncccc2c1Cc1c(OC)ccc2ncccc12,-5,93,1,-13,56*
COc1cccc2cc(-c3nc4ccccc4[nH]3)c(=O)oc12,3,84,1,-17,5
COc1ccccc1C(=O)N/N=C(\C)c1ccc(NC(=O)C2CC2)cc1,-1,2.4*,-1,-8,3
FC(F)(F)c1cccc(Cn2c3[n+](c4ccc(C(F)(F)F)cc42)CCCCC3)c1,9,91,1,-4,-4
CC1=NN(c2ccccc2)C(=O)/C1=C/c1ccc(-c2ccc(C)c(C(=O)O)c2)o1,5,95,nt,nt,nt
Cn1c(=O)c(=O)n(C)c2cc(S(=O)(=O)N3CCN(c4cccc(C(F)(F)F)c4)CC3)ccc21,-2,71*,-16,-1,-1
CCc1nc(N)nc(N)c1-c1ccc(Cl)cc1,-1,97,0,8,56*
O=[N+]([O-])c1ccc(O)c(/C=N/Nc2ncnc3c2cnn3-c2ccccc2)c1,11,103,10,19,50*
COc1ccc2cc3c(N)nn(C(=O)c4ccc(F)cc4)c3nc2c1,27,62*,21,9,-1
COC(=O)c1sc(N)c(C(=O)OC)c1COC(=O)C12CC3CC(CC(O)(C3)C1)C2,-6,nt,-2,2,0
CCC(=O)N(Cc1cc2ccc(C)cc2[nH]c1=O)c1ccccc1OC,-1,104,0,-1,-1
O=C(NCCCc1ccccc1)c1cc(COc2ccc(F)cc2Cl)on1,-13,35*,0,4,5
CC(C)n1c(SCC(=O)Nc2nc3ccccc3s2)nc2c1c(=O)n(C)c(=O)n2C,6,87*,-2,1,2
COc1ccc(C2=NOC(C(=O)Nc3ccc(C(C)=O)cc3)C2)cc1OC (stereo not given),-8,104,-2,-7,1
COc1ccc(CNC(=O)Nc2cccc3ccccc23)cc1,-2,93,-2,-9,-1
O=C(Nc1ccc(N2CCOCC2)cc1)c1ccc(Cl)c(S(=O)(=O)N2CCCCC2)c1,2,nt,2,1,0
